{"data": "Published values from different studies", "target": "Protein kinase C delta type (PRKCD, Homo sapiens, UniProt Q05655)"}
{"Compound": "Cc1cc(NC(=O)c2cccc3cc(-c4cccc5[nH]nc(N)c45)ccc23)ccc1F", "assay": "enzyme activity, inhibitor", "conditions": "0.1 µM", "quantity": "activity vs control", "value": "108%"}
{"Compound": "Oc1cccc(-c2nc(N3CCOCC3)c3oc4ncccc4c3n2)c1", "assay": "cell-free assay", "conditions": "0.5 µM", "quantity": "remaining signal", "value": "96%"}
{"Compound": "Cn1cncc1C1=CN(c2ncnc3[nH]cnc23)CCS1", "assay": "enzyme activity, inhibitor, radiometric", "conditions": "2 µM", "quantity": "inhibition", "value": "81.1%"}
{"Compound": "CCCOc1ccc(OC)c(F)c1C(=O)c1ccc(C(=O)N[C@@H]2CNC[C@H]2NC(=O)c2ccc3[nH]ncc3c2)cc1", "assay": "enzyme activity, inhibitor", "conditions": "50 nM", "quantity": "remaining activity", "value": "103%"}
{"Compound": "Cc1ccc(C(=O)Nc2ccc(CN3CCN(C)CC3)c(C(F)(F)F)c2)cc1C#Cc1cnc2cccnn12", "assay": "enzyme activity", "conditions": "23.5 nM", "quantity": "remaining activity", "value": "64%"}
{"Compound": "O=C1Nc2ccc(Cl)cc2C1=Cc1cc(Cl)c(O)c(Cl)c1", "assay": "cell-free assay", "conditions": "0.5 µM", "quantity": "remaining signal", "value": "86.7%"}
{"Compound": "COc1cc2ncnc(Nc3ccc(Oc4ccccc4)cc3C)c2cc1OC", "assay": "enzyme activity, inhibitor", "conditions": "1 µM", "quantity": "inhibition", "value": "11%"}
{"Compound": "Cc1ccc(Nc2nccc(N(C)c3ccc4c(C)n(C)nc4c3)n2)cc1S(N)(=O)=O", "assay": "enzyme activity", "conditions": "0.5 µM", "quantity": "remaining activity", "value": "106%"}
{"Compound": "CC(=O)C1=C(C)N(c2cccc(C(F)(F)F)c2)C(=O)N[C@@H]1c1ccc(C#N)nc1", "assay": "cell-free assay, competition with immobilised ligand", "conditions": "1 µM", "quantity": "remaining binding", "value": "100%"}
{"Compound": "Cn1cnc(Br)c1C1=CN(c2ncnc3[nH]cnc23)CCS1", "assay": "enzyme activity, inhibitor, radiometric", "conditions": "50 nM", "quantity": "inhibition", "value": "29%"}
{"Compound": "Cc1ccc(NC(=O)c2ccc(C)c(C(F)(F)F)c2)cc1C#Cc1nn(C2CCC(O)CC2)c2ncnc(N)c12 (stereo not drawn)", "assay": "cell-free assay", "conditions": "10 µM", "quantity": "remaining signal", "value": "96%"}
{"Compound": "CS(=O)(=O)NCC[C@H](NC(=O)c1cncc2c1cnn2-c1ccc(F)cc1)c1ccnc(S(C)(=O)=O)c1", "assay": "cell-free assay, competition with immobilised ligand", "conditions": "1 µM", "quantity": "remaining binding", "value": "76%"}
{"Compound": "O=C(Nc1cnn(-c2csc(C(=O)NC3COC3)c2)c1)Nc1ccccc1Cl", "assay": "enzyme activity, inhibitor", "conditions": "5 µM", "quantity": "remaining activity", "value": "112%"}
{"Compound": "CC(C)c1ccc(NC(=O)c2cccs2)c(-c2nc3ccccc3[nH]c2=O)c1", "assay": "enzyme activity, inhibitor", "conditions": "1 µM", "quantity": "activity vs control", "value": "104%"}
{"Compound": "c1ccc(N2CCN(Cc3nc4ccccc4[nH]3)CC2)nc1", "assay": "cell-free assay, competition with immobilised ligand", "conditions": "1 µM", "quantity": "remaining binding", "value": "100%"}
{"Compound": "Cc1cnc(NC2CCOCC2)nc1-n1cnc(C(=O)NC(CN)c2cc(F)cc(Cl)c2)c1 (stereo not drawn)", "assay": "enzyme activity, inhibitor, radiometric", "conditions": "1 µM", "quantity": "remaining activity", "value": "59%"}
{"Compound": "CC1=C(C#N)C(c2ccc3c(c2)c(NC(=O)c2ccccc2C)nn3C)C(C#N)=C(C)N1", "assay": "cell-free assay, competition with immobilised ligand", "conditions": "1 µM", "quantity": "remaining binding", "value": "100%"}
{"Compound": "CCCS(=O)(=O)Nc1ccc(F)c(C(=O)c2c[nH]c3ncc(-c4ccc(Cl)cc4)cc23)c1F", "assay": "enzyme activity, inhibitor", "conditions": "1 µM", "quantity": "inhibition", "value": "< 20%"}
{"Compound": "O=C(O)[C@H]1[C@H](Cn2nnc3ccccc3c2=O)CC[C@@H]1C(=O)c1ccc(OCCC2CCOCC2)cc1", "assay": "cell-free assay, competition with immobilised ligand", "conditions": "1 µM", "quantity": "remaining binding", "value": "100%"}
{"Compound": "CC/C(=N\\NC(=O)NCc1cccc(O)c1)c1ccc(O)c(C)c1O", "assay": "enzyme activity, inhibitor", "conditions": "0.1 µM", "quantity": "inhibition", "value": "24.6%"}
{"Compound": "CSc1cccnc1N1CCN(Cc2nc3ccccc3[nH]2)CC1", "assay": "cell-free assay, competition with immobilised ligand", "conditions": "1 µM", "quantity": "remaining binding", "value": "100%"}
{"Compound": "CN1CC(Oc2cnc(C#N)cc2-c2ccn3nc(NC(=O)C4CC4)cc3c2)C1", "assay": "enzyme activity, inhibitor", "conditions": "1 µM", "quantity": "inhibition", "value": "3%"}
{"Compound": "C[C@@]1(Cc2ccc(C#N)cc2)C(=O)N(c2cc(Cl)cc(Cl)c2)c2ncc(C(=O)NC3(c4nc(C5CCC5)no4)CC3)n21", "assay": "cell-free assay, competition with immobilised ligand", "conditions": "1 µM", "quantity": "remaining binding", "value": "100%"}
{"Compound": "CC(C)(C)c1nc(-c2cccc(NS(=O)(=O)c3c(F)cccc3F)c2F)c(-c2ccnc(N)n2)s1", "assay": "enzyme activity, inhibitor, radiometric", "conditions": "1 µM", "quantity": "remaining activity", "value": "119%"}
